# Only some compounds are listed: those with a hit (about 2.3% of all), similar ones and a draw of the others.
# TRPC6 inhibitor: inhibitors of mouse TRPC6 channel. Q61143. HEK293-TRPC6, membrane potential dye, ACh-evoked depolarization; stronger effect = lower value. B-score at 10 µM. actives 1.1% (n = 310,000). AID 2553;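 active = B-score under library mean minus 3 SD, initial fluorescence not abnormally high, positive integrated signal ratio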;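 note: B-score derived from integrated fluorescence ratio over the kinetic read; more negative B-score means stronger inhibition of depolarization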
# TRPC4 inh: blocks the mouse TRPC4 cation channel; Q9QUQ5; HEK293 TRPC4beta/mu-opioid, DAMGO-evoked Fluo4 calcium flux; stronger effect = lower value; B-score at 10 µM; actives 0.39% (n = 300,000);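 active = B-score over 3 SD under the library average, no early fluorescence shift, positive overall ratio signal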
# Target sequence (Q9QUQ5 whole entry, looked up): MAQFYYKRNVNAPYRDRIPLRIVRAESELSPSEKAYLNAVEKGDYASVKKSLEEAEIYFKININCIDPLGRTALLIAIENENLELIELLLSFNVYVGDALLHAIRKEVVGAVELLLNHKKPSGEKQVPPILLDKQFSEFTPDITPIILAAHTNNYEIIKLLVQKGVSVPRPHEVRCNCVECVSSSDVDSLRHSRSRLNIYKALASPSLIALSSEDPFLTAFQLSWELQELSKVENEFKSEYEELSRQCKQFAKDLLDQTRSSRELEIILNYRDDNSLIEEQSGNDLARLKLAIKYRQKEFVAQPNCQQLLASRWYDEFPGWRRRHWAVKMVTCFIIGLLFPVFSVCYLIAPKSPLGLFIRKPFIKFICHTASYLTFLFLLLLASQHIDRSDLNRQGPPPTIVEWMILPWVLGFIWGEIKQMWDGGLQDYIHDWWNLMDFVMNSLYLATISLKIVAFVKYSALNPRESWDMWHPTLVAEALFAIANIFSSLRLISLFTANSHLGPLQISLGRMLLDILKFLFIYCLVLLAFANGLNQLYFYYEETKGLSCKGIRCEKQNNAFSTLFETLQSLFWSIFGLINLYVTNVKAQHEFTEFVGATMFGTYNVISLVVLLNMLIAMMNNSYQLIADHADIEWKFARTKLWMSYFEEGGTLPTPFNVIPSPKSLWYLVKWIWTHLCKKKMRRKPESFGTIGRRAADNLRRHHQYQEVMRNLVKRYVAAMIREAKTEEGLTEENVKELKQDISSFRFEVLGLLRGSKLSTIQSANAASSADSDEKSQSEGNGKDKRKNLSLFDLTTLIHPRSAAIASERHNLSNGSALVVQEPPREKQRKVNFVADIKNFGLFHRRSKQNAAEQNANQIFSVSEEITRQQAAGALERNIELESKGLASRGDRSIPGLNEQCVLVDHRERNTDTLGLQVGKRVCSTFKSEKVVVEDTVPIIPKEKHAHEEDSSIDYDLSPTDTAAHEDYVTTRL
#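 Assay system: HEK293 cells with stable TRPC4beta plus mu-opioid receptor expression. Dosing: single dose. Measured by: Fluo4 Ca2+ flux fluorescence. Also added: DAMGO in two steps, submaximal then maximal. Read-out: B score from integrated Fluo4 fluorescence ratio.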
# TRPC6 act: mouse TRPC6 channel activation; HEK293-TRPC6 membrane potential dye fluorescence; stronger effect = higher value; B-score at 10 µM; AID 2550; actives 0.13% (n = 310,000); Q61143;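 active = B-score of the integrated fluorescence ratio above library mean plus 3 SD, and starting fluorescence ratio within library mean plus 5 SD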;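 note: higher score means more depolarization so channel activation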
# TRPC4 PAM: TRPC4 (mouse) allosteric potentiation; HEK293 TRPC4beta/mu-opioid, DAMGO EC20, Fluo-4 Ca2+ flux; stronger effect = higher value; Q9QUQ5; B-score at 10 µM; actives 0.42% (n = 310,000);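 active = B-score of calcium response area above 5 SD of library B-scores, with initial fluorescence ratio within 5 SD of library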;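 note: B-score of integrated fluorescence ratio over time as area under calcium response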
# TRPC4 act: TRPC4 (mouse) channel activation | AID 2237 | HEK293 TRPC4beta/mu-opioid, Fluo4 calcium fluorescence; stronger effect = higher value | actives 0.49% (n = 310,000) | B-score at 10 µM;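 active = B-score above 5 SD of library B-scores, and initial fluorescence ratio not above library mean plus 5 SD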;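 note: positive B-score marks a calcium rise read as TRPC4 activation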
#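 Test system: HEK293 cells stably co-expressing mouse TRPC4beta and mu-opioid receptor | Schedule: Fluo4 dye loading 45 min at room temperature, 110 s recording | Measured by: Kinetic Fluo4 calcium fluorescence, 5 s baseline at 1 Hz | Evaluation: B score of integrated ratio | Controls: Buffer (low) and maximal DAMGO (high)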
# HEK293 MPD ctr: parental HEK293 nonspecific activity of TRPC6 modulators | membrane potential signal change, % at 10 µM | membrane potential dye fluorescence | actives 51% (n = 2,400) | shares compounds with TRPC6 inhibitor;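 active = membrane potential signal moves up or down beyond 5 SD from buffer-only wells, on both duplicate plates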
# HEK293 MPD ctr 2: parental HEK293 nonspecific activity of TRPC6 modulators, second screen. shares compounds with TRPC6 inhibitor. membrane potential dye fluorescence; after compound, maximal acetylcholine stimulation. inhibition, % at 10 µM. actives 14% (n = 2,400). AID 488926;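 active = membrane potential signal drops by more than 5 SD from the mean control signal, in both duplicate plates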;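 note: plate controls were acetylcholine ECmax control wells for no effect and buffer only wells for full effect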
# TRPC4/MOR mod: selectivity of TRPC6 modulators against mouse TRPC4; shares compounds with TRPC6 inhibitor; HEK293 TRPC4/mu-opioid, membrane potential fluorescence; percent change from control (negative = decrease, positive = increase), % at 10 µM; actives 69% (n = 2,400); AID 488927;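 active = membrane potential signal moved up or down beyond 5 SD of buffer control wells, in both duplicate plates, actives on both sides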;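 note: plate controls were assay buffer wells for no effect and DAMGO maximal-effect wells for full effect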
# TRPC4 ctr inh 2: second selectivity test of TRPC6 modulators against mouse TRPC4. shares compounds with TRPC6 inhibitor. HEK293 TRPC4/mu-opioid, membrane potential dye fluorescence; stimulated with maximal-effect DAMGO. inhibition, % at 10 µM. actives 55% (n = 2,400);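 active = drop in membrane potential signal beyond 5 SD of the control wells in both duplicate plates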;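 note: TRPC4 counter screen for TRPC6 hits run under conditions tuned for TRPC6 not TRPC4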
# TRPC6 inh conf: mouse TRPC6 inhibitor confirmation | shares compounds with TRPC6 inhibitor | HEK293-TRPC6, membrane potential dye, ACh-evoked depolarization | inhibition, % at 10 µM | actives 43% (n = 3,300);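 active = fluorescence ratio falls more than 5 SD below the full-stimulation control mean, in both duplicate runs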;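 note: integrated fluorescence ratio of peak minus minimum over baseline after agonist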
# TRPC6 act conf: mouse TRPC6 activator confirmation; activation, % at 10 µM; AID 488961; shares compounds with TRPC6 inhibitor; actives 11% (n = 2,800); HEK293-TRPC6 membrane potential dye fluorescence, FDSS;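 active = ratio signal rise beyond 5 SD above unstimulated control wells' mean, seen in both duplicate runs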;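 note: plate controls were buffer EC0 wells for no effect and acetylcholine ECmax response for full effect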
# An asterisk follows results filed as active; i = inactive; + = active, no number.
SMILES,TRPC6 inhibitor,TRPC4 inh,TRPC6 act,TRPC4 PAM,TRPC4 act,others
Cc1cc(N2CCN(c3nc(-c4ccc([N+](=O)[O-])cc4)cs3)CC2)c2ccccc2n1,i,i,i,i,i,
CCC1CCCCN1CCCNC(=O)c1ccc(N2CCCC2=O)cc1 (stereo unspecified),i,i,i,i,i,
C=CCn1c(=N)c(C(=O)NCCCOC)cc2c(=O)n3cccc(C)c3nc21,-5.2*,i,i,i,i,HEK293 MPD ctr=226%*;HEK293 MPD ctr 2=83%*;TRPC4/MOR mod=40%*;TRPC4 ctr inh 2=i;TRPC6 inh conf=i
COC(=O)/C=C1/SC(=NC(=O)c2ccc(Cl)cc2)NC1=O,i,i,14*,i,i,HEK293 MPD ctr=134%*;HEK293 MPD ctr 2=i;TRPC4/MOR mod=20%*;TRPC4 ctr inh 2=i;TRPC6 inh conf=i;TRPC6 act conf=56%*
Brc1cccc(-c2cnc3n2CCCCC3)c1,-5.4*,i,i,i,i,HEK293 MPD ctr=136%*;HEK293 MPD ctr 2=i;TRPC4/MOR mod=24%*;TRPC4 ctr inh 2=48%*;TRPC6 inh conf=54%*
C=CCNc1nc(NCc2ccccc2)c(C#N)c2c1CN(C)CC2,-6.5*,i,i,i,i,HEK293 MPD ctr=-75%*;HEK293 MPD ctr 2=i;TRPC4/MOR mod=-21%*;TRPC4 ctr inh 2=46%*;TRPC6 inh conf=i;TRPC6 act conf=i
COc1cccc(N=Nc2c(N)[nH]n3c(=O)cc(-c4ccccc4)nc23)c1,-5.3*,i,i,i,i,HEK293 MPD ctr=i;HEK293 MPD ctr 2=i;TRPC4/MOR mod=-20%*;TRPC4 ctr inh 2=66%*;TRPC6 inh conf=i;TRPC6 act conf=i
CCN(CC)C(=O)c1sc2nc(-c3ccncc3)[nH]c(=O)c2c1C,i,i,i,i,i,
Cc1ccc2nc3c(c(C(=O)O)c2c1)CCC3,i,i,i,i,i,
Cc1cc(N2CCN(c3ccc(C(F)(F)F)cc3[N+](=O)[O-])CC2)c2ccccc2n1,-6.3*,i,i,i,i,HEK293 MPD ctr=i;HEK293 MPD ctr 2=i;TRPC4/MOR mod=-12%*;TRPC4 ctr inh 2=67%*;TRPC6 inh conf=i;TRPC6 act conf=i
S=c1[nH]nc(CCc2ccccc2)n1Cc1ccccc1,i,i,i,i,i,
CCOC(=O)C1=NN(C(=O)c2ccc(OC)cc2)C(O)(c2ccc(Cl)cc2)C1 (stereo unspecified),i,i,17*,i,70*,HEK293 MPD ctr=344%*;HEK293 MPD ctr 2=i;TRPC4/MOR mod=76%*;TRPC4 ctr inh 2=i;TRPC6 act conf=209%*
COc1ccc(Cl)cc1Nc1cc(C)nc2ccccc12,-5.4*,i,i,i,i,HEK293 MPD ctr=-76%*;HEK293 MPD ctr 2=i;TRPC4/MOR mod=-12%*;TRPC4 ctr inh 2=70%*;TRPC6 inh conf=56%*;TRPC6 act conf=i
O=C1c2cccc3c(N4CCCCC4)ccc(c23)C(=O)N1CCO,i,i,12*,i,i,HEK293 MPD ctr=937%*;HEK293 MPD ctr 2=144%*;TRPC4/MOR mod=218%*;TRPC4 ctr inh 2=122%*;TRPC6 inh conf=i;TRPC6 act conf=180%*
C#CC[N+]1(CC#Cc2cccc(C)c2)CCCCC1,i,i,i,i,i,
CCOC(=O)c1c(C)n(C)c2ccc(O)c(CN3CCCCC3)c12,-8*,i,i,i,i,HEK293 MPD ctr=-172%*;HEK293 MPD ctr 2=i;TRPC4/MOR mod=-30%*;TRPC4 ctr inh 2=59%*;TRPC6 inh conf=66%*;TRPC6 act conf=i
Cc1cc(C)n(C(C)CNS(=O)(=O)c2ccccc2)n1 (stereo unspecified),i,i,i,i,i,
CCOC(=O)C1CCCN(CC(=O)Nc2c(F)c(F)c(F)c(F)c2F)C1 (stereo unspecified),i,i,i,i,i,
COc1ccc(Nc2cc(C)nc3c(C)cccc23)cc1OC,-5*,i,i,i,i,HEK293 MPD ctr=-145%*;HEK293 MPD ctr 2=i;TRPC4/MOR mod=-30%*;TRPC4 ctr inh 2=55%*;TRPC6 inh conf=44%*;TRPC6 act conf=i
CCOC(=O)c1c(C)n(-c2ccc(F)cc2)c2ccc(O)cc12,i,i,i,i,i,
Cc1ccc2nc(NCc3ccccc3)[nH]c2c1,-6.5*,-5*,i,i,i,HEK293 MPD ctr=i;HEK293 MPD ctr 2=i;TRPC4/MOR mod=i;TRPC4 ctr inh 2=98%*;TRPC6 inh conf=49%*;TRPC6 act conf=i
CCOc1cccc(C(=O)Nc2cc(-c3nn4c(C)nnc4s3)ccc2C)c1,i,i,i,i,i,
Cc1cccc(-n2nnnc2SCC(=O)Nc2ccc(N3CCN(C)CC3)cc2)c1,-5.7*,i,i,i,i,HEK293 MPD ctr=i;HEK293 MPD ctr 2=i;TRPC4/MOR mod=i;TRPC4 ctr inh 2=54%*;TRPC6 inh conf=i;TRPC6 act conf=i
CC(=O)OC1C([N+]2(C)CCCCC2)C[C@H]2C3CC[C@H]4C[C@H](OC(C)=O)C([N+]5(C)CCCCC5)CC4(C)[C@H]3CCC12C (stereo partly specified),i,i,i,i,i,
COc1cc(/C=C(\C#N)c2nc3ccccc3o2)ccc1O,i,i,63*,i,78*,HEK293 MPD ctr=+;HEK293 MPD ctr 2=i;TRPC4/MOR mod=290%*;TRPC4 ctr inh 2=i;TRPC6 inh conf=i;TRPC6 act conf=362%*
SMILES,TRPC6 inhibitor,TRPC4 inh,TRPC6 act,TRPC4 PAM,TRPC4 act,others
N#CC(C#N)=C(Nc1ccc(F)cc1)SCc1cccc(Br)c1,i,i,i,i,i,
c1cc2c3c(cccc3c1)C(N1CCCCCC1)=N2,-12*,i,i,i,i,HEK293 MPD ctr=-208%*;HEK293 MPD ctr 2=i;TRPC4/MOR mod=-46%*;TRPC4 ctr inh 2=68%*;TRPC6 inh conf=i;TRPC6 act conf=i
COc1ccc(N2CCN(CC(O)COc3ccc(C)c(C)c3)CC2)cc1 (stereo unspecified),-6.1*,i,i,i,i,HEK293 MPD ctr=i;HEK293 MPD ctr 2=i;TRPC4/MOR mod=i;TRPC4 ctr inh 2=48%*;TRPC6 inh conf=i;TRPC6 act conf=i
Cc1[nH]c2ccccc2c1C(c1ccccn1)N1CCCC1 (stereo unspecified),i,i,i,i,i,
CCc1ccc(S(=O)(=O)N2CCN(C(=O)C3CCN(C(C)=O)CC3)CC2)cc1,i,i,i,i,i,
N#Cc1c2c(c(NCc3ccco3)n3c1nc1ccccc13)CCC2,i,i,i,i,i,
O=C(Nc1ccc2c(c1)CCC2)Nc1ccc(F)cc1F,i,i,i,i,i,
O=C1CN(c2ccccc2)C(=S)N1C(=O)c1ccc(Br)cc1,i,i,i,i,i,
NCCCCCc1nnc(SCc2ccc(Cl)cc2Cl)o1,-6.2*,i,i,i,i,HEK293 MPD ctr=i;HEK293 MPD ctr 2=i;TRPC4/MOR mod=14%*;TRPC4 ctr inh 2=53%*;TRPC6 inh conf=i
N=c1c(C(=O)NCc2ccc(F)cc2)cc2c(=O)n3ccccc3nc2n1CC1CCCO1 (stereo unspecified),-6.7*,i,i,i,i,HEK293 MPD ctr=i;HEK293 MPD ctr 2=i;TRPC4/MOR mod=-38%*;TRPC4 ctr inh 2=54%*;TRPC6 inh conf=59%*;TRPC6 act conf=i
CCN1CCN(c2cc(C)c3cc(NC(=O)c4ccncc4)ccc3n2)CC1,-5.5*,i,i,i,i,HEK293 MPD ctr=-100%*;HEK293 MPD ctr 2=i;TRPC4/MOR mod=i;TRPC4 ctr inh 2=i;TRPC6 inh conf=i;TRPC6 act conf=i
CSc1nc(N)c2c3c(sc2n1)CN(C)CC3,-7*,i,i,i,i,HEK293 MPD ctr=-124%*;HEK293 MPD ctr 2=i;TRPC4/MOR mod=-25%*;TRPC4 ctr inh 2=i;TRPC6 inh conf=i;TRPC6 act conf=i
CCOC(=O)c1sc(NC(=O)Nc2ccc(Cl)cc2)nc1C,i,i,i,i,i,
CC(C)(C)n1nnnc1C(c1cc2cc3c(cc2[nH]c1=O)OCCO3)N1CCSCC1 (stereo unspecified),-5.2*,i,i,i,i,HEK293 MPD ctr=i;HEK293 MPD ctr 2=i;TRPC4/MOR mod=i;TRPC4 ctr inh 2=i;TRPC6 inh conf=52%*
Cc1nccn1CCc1n[nH]c(=S)n1Cc1ccccc1,-6.5*,i,i,i,i,HEK293 MPD ctr=i;HEK293 MPD ctr 2=i;TRPC4/MOR mod=i;TRPC4 ctr inh 2=i;TRPC6 inh conf=69%*;TRPC6 act conf=i
CC1(C)SC2c3ccccc3C(=O)N2[C@@H]1C(=O)NCCCN1CCOCC1 (stereo partly specified),-5.1*,i,i,i,i,HEK293 MPD ctr=i;HEK293 MPD ctr 2=i;TRPC4/MOR mod=11%*;TRPC4 ctr inh 2=i;TRPC6 inh conf=i

# Source: PubChem (Johns Hopkins Ion Channel Center)
